Measurements: the EternaBench riboswitch data

Experiments:
MS2 coat protein [1] = assay: apparent Kd, MS2 coat protein; higher = weaker binding; RNA-MaP array; tryptophan 2.4 mM where present
Method in brief: (§1)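 The apparent Kd is reported as the median of filtered per-cluster binding-curve fits. To get these curves, designs transcribed by stalled E. coli RNA polymerase on Illumina sequencing-chip clusters were titrated with SNAP-549-labelled MS2 coat protein from 0.7 or 1.5 nM, doubling to 3 µM. Titrations were run without and then with constant ligand in 100 mM Tris-HCl pH 7.5, 80 mM KCl, 4 mM MgCl2, BSA, DTT, yeast tRNA and Tween-20, and green signal was normalised to red-channel RNA signal and control-cluster median Fmax.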

MS2 coat protein [2] = assay: apparent Kd, MS2 coat protein; higher = weaker binding; RNA-MaP array; theophylline 2 mM where present
Method in brief: as §1

[3] = designed as: ON switch for tryptophan, no ligand
[4] = ligand present: tryptophan, designed as: ON switch for tryptophan
[5] = designed as: OFF switch for tryptophan, no ligand
[6] = ligand present: tryptophan, designed as: OFF switch for tryptophan
[7] = designed as: OFF switch for theophylline, no ligand
[8] = ligand present: theophylline, designed as: OFF switch for theophylline
[9] = designed as: ON switch for theophylline, no ligand
[10] = ligand present: theophylline, designed as: ON switch for theophylline

Sequence | apparent Kd (MS2 coat protein [1]; [3]) | apparent Kd (MS2 coat protein [1]; [4]) | further results
AAUAAUAUCCUCAUGUGAGUCGUACCGUAACGAGGACCGGUACGGCCGCCACUCGAACAUGAGGAUCACCCAUGUAGGUACGACA | 0.207 µM | 0.0997 µM | –
AUACAUGAGGAUCACCCAUGUGAUGGCCGGCGAGGACCGGUACGGCCGCCACUCGUGAUCCGUCCUGAAAGCAAAGCUCUCAACA | 0.0472 µM | 0.0912 µM | –
GCUACAUGAGGAUCACCCAUGUAUGCGAGCCGAGGACCGGUACGGCCGCCACUCGCUUAACAUGAGGAUCACCCAUGUUUCUCGG | 0.169 µM | 0.125 µM | –
AAUAUAAUAGACUCGUUUUAGUAUUUGGAACGAGGACCGGUACGGCCGCCACUCGUGAUUUACAUGAGGAUCACCCAUGUUAGCA | 0.0147 µM | 0.0131 µM | –
GGGAGGUAGGCGGCCGCCACUGAUUUUCAUAUAUAUAUAACAUGAGGAUCACCCAUGUAGAUAUGCAGGACCGGGCCUGUUUUUU | 0.0239 µM | 0.0193 µM | –
UGCAUUAUACAUGGAUCACCCAUGUAGACACGAGGACCGGUACGGCCGCCACUCGGAAGAGGGAACAUGAGGAUCACCCAUGUGA | 0.0525 µM | 0.0515 µM | –
UGUCAGCGAAAGUUGACAUGUCUUACCGGUCGAGGACCGGUACGGCCGCCACUCGAUCACUCGCACAUGAGGAUCACCCAUGUCG | 0.0124 µM | 0.0117 µM | –
AGAUUCGACACGGCCGCCACUCGUGACGGAUUUCCGAGUGUCGAACAUGAGGAUCACCCAUGUACGAGGACCGGGUGUUGAGUCU | – | – | apparent Kd (MS2 coat protein [1]; [5]): 0.0747 µM; apparent Kd (MS2 coat protein [1]; [6]): 0.499 µM
AGACUUCGCAUAGGAAAACUAUGUGAAGUCCGAGGACCGGUACGGCCGCCACUCGUCCUCACAUGAGGAUCACCCAUGUAAAUAA | – | – | apparent Kd (MS2 coat protein [1]; [5]): 0.0222 µM; apparent Kd (MS2 coat protein [1]; [6]): 0.0291 µM
UAUUAUCAGUCGGCCGCCACUGUCACAUGAGGAUCACCCAUGUAACUUGGGUUAUAUUUAAUAUACAGGACCGGGACAAAGGCUA | – | – | apparent Kd (MS2 coat protein [1]; [5]): 0.0586 µM; apparent Kd (MS2 coat protein [1]; [6]): 0.115 µM
CGAGUAAGAACAAUCGAAUAACGGUUUUCGCGAGGACCGGUACGGCCGCCACUCGUGUGAUAUCACACAUGAGGAUCACCCAUGU | 0.0802 µM | 0.0412 µM | –
GAGUCCGCGGCGGCCGCCACUCGCGAUAUAACAUGAUAUCAGGACAUGAGGAUCACCCAUGUCACGAGGACCGGGCCGAUCCUCA | 0.028 µM | 0.0176 µM | –
ACCUGCGUUUGAUUCUAUCAGACGCAGGUUCGAGGACCGGUACGGCCGCCACUCGGACAUGAGGAUCACCCAUGUUUGACAUGGG | – | – | apparent Kd (MS2 coat protein [1]; [5]): 0.0645 µM; apparent Kd (MS2 coat protein [1]; [6]): 0.211 µM
AGAUUCGACACGGCCGCCACUUUCAGUGGCUGGUCACAUGGUGCACAUGAGGAUCACCCAUGUGGAAGGACCGGGUGUUGAGUCU | – | – | apparent Kd (MS2 coat protein [1]; [5]): 0.028 µM; apparent Kd (MS2 coat protein [1]; [6]): 0.0919 µM
GUCCUCAUGACGGCCGCCACUAAACAUGAGGAUCACCCAUGUAAUGAUCCAUUAAAUGAUAAUAGUAGGACCGGGUCAAAAUAAA | 0.477 µM | 0.669 µM | –
GGAAACCCGACGGCCGCCACUAACGGUCUCAAAAGAGGUUGAACACAUGAGGAUCACCCAUGUAAUAGGACCGGGUCGUGUGAAA | 0.0203 µM | 0.0185 µM | –
AUAUAUACAUGAGGAUCACCCAUGUUAUUUCGAGGACCGGUACGGCCGCCACUCGAUAGAGUGGAAGUAACAUUUGUUAGAUGAU | 0.0157 µM | 0.0154 µM | –
GGUUACUCUACGGCCGCCACUGUCAUGUAAAGAUACCUGUACAUGACAUGAGGAUCACCCAUGUGCAGGACCGGGUAGUGUAACC | 0.152 µM | 0.13 µM | –
CCUAUGCAGUCGGCCGCCACUGAUAACGUUAUCGUUACCUCAGAAACAUGAGGAUCACCCAUGUACAGGACCGGGACUGUAUAGG | – | – | apparent Kd (MS2 coat protein [1]; [5]): 0.0128 µM; apparent Kd (MS2 coat protein [1]; [6]): 0.0153 µM
ACGACGGCUGCGGCCGCCACUGUACAUGAGGAUCACCCAUGUGUAGUAAUUGGGACCCUGUGUUACAGGACCGGGUAGUUGAUUA | – | – | apparent Kd (MS2 coat protein [1]; [5]): 0.0346 µM; apparent Kd (MS2 coat protein [1]; [6]): 0.0699 µM
AGCGUAUAGACGGAUACCAGCGCCAAUUAACAUGAGGAUCACCCAUGUAGUGUGGGUGGACGCCCUUGGCAGCCGAGUAUAGGUA | – | – | apparent Kd (MS2 coat protein [2]; [7]): 0.0978 µM; apparent Kd (MS2 coat protein [2]; [8]): 0.284 µM
CCUCAUGUGUAUCACCACAUGAGUGGUGAUACCAGCAUCGAAAGAUGCCCUUGGCAGCACCAACAUGAGGAUCACCCAUGUAAUA | – | – | apparent Kd (MS2 coat protein [2]; [9]): 0.352 µM; apparent Kd (MS2 coat protein [2]; [10]): 0.101 µM
AUAACAUGAGGAUCACCCAUGUAAGGUGAUACCAGACGAAGUAAAGUCCCUUGGCAGCACAAGCAUAGUUGCGAAUAUUGAUAGA | – | – | apparent Kd (MS2 coat protein [2]; [9]): 0.469 µM; apparent Kd (MS2 coat protein [2]; [10]): 0.0631 µM
UCUUUCUAUGUAGAUACCAGCAUGUUAUCUUUCUUUUGACAUGAGGAUCACCCAUGUAAAUGCCCUUGGCAGCUACAUUUUCUUU | – | – | apparent Kd (MS2 coat protein [2]; [9]): 0.0214 µM; apparent Kd (MS2 coat protein [2]; [10]): 0.0154 µM
GAUGAACUAUUUGAUACCAGACUACAUGAGGAUCACCCAUGUGAGUUUAUACUUCUGUCAGUCCCUUGGCAGCAAAUAGUUUAUC | – | – | apparent Kd (MS2 coat protein [2]; [7]): 0.0192 µM; apparent Kd (MS2 coat protein [2]; [8]): 0.123 µM
GAGCUGAUGUAGAAAUUUUAUUUAUGAGAUACCAGUACAGAAAUGUACCCUUGGCAGCUCAUUUUUACAUGAGGAUCACCCAUGU | – | – | apparent Kd (MS2 coat protein [2]; [7]): 0.0125 µM; apparent Kd (MS2 coat protein [2]; [8]): 0.0138 µM
